The source made the active and inactive calls. The calls are words filed in the database; no cut-off is given here.

One assay deals with T1, Prostaglandin E synthase (Homo sapiens, UniProt O14684).
T1 sequence (O14684 whole entry): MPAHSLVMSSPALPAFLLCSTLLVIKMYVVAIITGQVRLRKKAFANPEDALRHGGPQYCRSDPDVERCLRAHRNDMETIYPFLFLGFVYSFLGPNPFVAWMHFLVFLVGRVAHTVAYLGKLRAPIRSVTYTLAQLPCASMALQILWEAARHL
Nature of the assay: Inhibition of mPGES-1 isolated from microsomes of interleukin-1 beta-stimulated human A549 cells using PGH2 as substrate preincubated for 15 mins followed by substrate addition measured after 1 min by RP-HPLC analysis. In outline:
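Microsomes from A549 cells treated with IL-1β (1 ng/ml, 72 h), diluted in 0.1 M potassium phosphate pH 7.4 with 2.5 mM glutathione. Pre-incubated 15 min with compound or DMSO, then 20 µM PGH2 (final) for 1 min at 4 °C. IC50 from 4-5 concentrations.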

Assay [1] concerns the target T2, Polyunsaturated fatty acid 5-lipoxygenase (Homo sapiens, UniProt P09917).
T2 sequence (P09917 whole entry): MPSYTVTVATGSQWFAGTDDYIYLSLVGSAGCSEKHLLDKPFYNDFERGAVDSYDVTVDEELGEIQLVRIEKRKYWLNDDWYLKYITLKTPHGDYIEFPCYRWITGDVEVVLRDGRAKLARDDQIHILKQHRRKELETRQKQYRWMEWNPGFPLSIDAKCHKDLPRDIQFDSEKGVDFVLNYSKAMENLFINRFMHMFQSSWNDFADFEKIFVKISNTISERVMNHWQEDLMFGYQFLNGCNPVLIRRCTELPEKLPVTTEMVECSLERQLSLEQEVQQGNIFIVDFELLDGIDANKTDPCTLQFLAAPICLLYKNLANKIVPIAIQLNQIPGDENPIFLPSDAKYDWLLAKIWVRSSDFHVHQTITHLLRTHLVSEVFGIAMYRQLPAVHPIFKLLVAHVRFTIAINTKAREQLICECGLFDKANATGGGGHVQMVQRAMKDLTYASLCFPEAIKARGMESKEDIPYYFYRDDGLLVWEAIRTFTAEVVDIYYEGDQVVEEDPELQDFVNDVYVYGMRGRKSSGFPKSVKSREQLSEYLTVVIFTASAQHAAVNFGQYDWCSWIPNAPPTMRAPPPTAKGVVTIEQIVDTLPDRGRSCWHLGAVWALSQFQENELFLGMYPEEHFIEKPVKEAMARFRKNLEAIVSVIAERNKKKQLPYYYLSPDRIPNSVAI
Nature of the assay: Inhibition of recombinant human 5-LO expressed in Escherichia coli BL21 (DE3) using arachidonic acid as substrate preincubated for 10 mins followed by CaCl2 and substrate addition measured after 10 mins by RP-HPLC analysis. The essentials:
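Human recombinant 5-LO from E. coli BL21(DE3), ATP-agarose semi-purified (0.5 µg/ml), pre-incubated with compound or 0.1% DMSO at 4 °C. It was pre-warmed 30 s at 37 °C, then started with 2 mM CaCl2 plus 20 µM AA. Stopped after 10 min with ice-cold methanol; products by RP-HPLC. Residual activity at 10 µM; IC50 from 4-5 concentrations; n=3-4.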

Assay [2] addresses T2, Polyunsaturated fatty acid 5-lipoxygenase. Nature of the assay: Inhibition of 5-LO in human neutrophils using arachidonic acid as substrate assessed as reduction in 5-LO product formation preincubated for 15 mins followed by substrate addition measured after 10 mins in presence of Ca2+ ionophore A23187 by HPLC analysis. In outline:
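Human neutrophils (5 × 10^6 in 1 ml PBS with 1 mg/ml glucose) pre-incubated 15 min at 37 °C with compound or 0.1% DMSO, then activated with 1 mM CaCl2 and 2.5 µM A23187, with or without 20 µM AA; 5-LO products measured after 10 min. Residual activity at 10 µM; IC50 by nonlinear regression from 4-5 concentrations; mean ± SEM, n=3-4.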

Assay [3] relates to Mus musculus. Nature of the assay: Antiinflammatory activity in CD-1 mouse assessed as reduction in zymosan-induced LTC4 formation in peritoneal cavity at 10 mg/kg, ip preincubated for 30 mins followed by zymosan addition measured after 30 mins by ELISA. It counts as functional, organism-based. In outline: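 CD-1 male mice (6-8 weeks), n=6 per group, given 10 mg/kg i.p. in 2% DMSO/saline vehicle 30 min before i.p. zymosan (500 µL of 2 mg/mL suspension). Peritoneal cavity washed with 3 ml PBS 30 min after zymosan; LTC4 measured in exudate. One-way ANOVA with Bonferroni test.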
For orientation: ELISA stands for enzyme-linked immunosorbent assay.

Assay [4] concerns Mus musculus. Nature of the assay: Antiinflammatory activity in zymosan induced CD-1 mouse model of inflammation assessed as reduction in LTB4 levels in air pouch at 10 mg/kg, ip preincubated for 30 mins followed by zymosan challenge and measured after 4 hrs by ELISA. Type of assay: functional, organism-based. The essentials:
(§1)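 Air pouch formed by s.c. injection of 2.5 mL sterile air in CD-1 mice; on day 6, 10 mg/kg i.p. (2% DMSO/saline) given 30 min before 1 ml 1% w/v zymosan into the pouch. After 4 h, exudate collected with 1 ml saline and centrifuged; leukocytes counted in Burker chamber; LTB4 in supernatant by ELISA (ng/mL). n=6 mice per group.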

Assay [5] concerns Mus musculus. Nature of the assay: Antiinflammatory activity in zymosan induced CD-1 mouse model of inflammation assessed as reduction in leukocyte recruitment in air pouch at 10 mg/kg, ip preincubated for 30 mins followed by zymosan challenge and measured after 4 hrs by trypan blue staining-based burker's chamber method. It counts as functional, organism-based. The essentials:
as §1

For `O=C(O)c1ccc(N(Cc2ccc(OCc3ccccc3)cc2)S(=O)(=O)c2ccc(-c3ccccc3)cc2)cc1`, the IC50 (commonly the concentration needed to halve the response being measured) stood at 6500 nM against Prostaglandin E synthase, 6600 nM in assay [1] and 500 nM in assay [2].

Turning to `CC(C)(C)c1ccc(CN(c2ccc(C(=O)O)cc2)S(=O)(=O)c2ccc(-c3ccccc3)cc2)cc1`, the IC50 on Prostaglandin E synthase is 1200 nM; in assay [1] it was 5600 nM; in assay [2], 300 nM.

Turning to `O=C(O)c1ccc(N(Cc2cccc(Oc3ccccc3)c2)S(=O)(=O)c2ccc(-c3ccccc3)cc2)cc1`, the results for the IC50 (against Prostaglandin E synthase; in assay [1]; in assay [2]) were 3800 nM, 7200 nM and 300 nM, respectively.

Regarding `CC(C)(C)C#Cc1ccc(S(=O)(=O)N(Cc2ccc(C(C)(C)C)cc2)c2ccc(C(=O)O)cc2)cc1`, the IC50 against Prostaglandin E synthase was found to be 2700 nM; in assay [1], 2300 nM; in assay [2], 900 nM.

For the compound `O=C(O)Cc1ccc(N(Cc2ccc3ccccc3c2)S(=O)(=O)c2ccc(-c3ccccc3)cc2)cc1`, the IC50 against Prostaglandin E synthase is 1100 nM; in assay [1], 8700 nM; in assay [2], 3400 nM.

For `CCCCCCCCN(c1ccc(C(=O)O)cc1)S(=O)(=O)c1ccc(-c2ccccc2)cc1`, the figures for the IC50 (against Prostaglandin E synthase; in assay [1]; in assay [2]) were 5000 nM, 5200 nM and 500 nM, respectively.

On Prostaglandin E synthase, `CC(c1cc2ccccc2s1)N(O)C(N)=O` (stereo unspecified) [ZILEUTON] returned an IC50 of 2400 nM. Moreover, the result with Mus musculus [3], with Mus musculus [4] and in the assay on Mus musculus [5] was Active.

`O=C(O)c1ccc(N(Cc2ccc3ccccc3c2)S(=O)(=O)c2ccc(-c3ccccc3)cc2)cc1`: the IC50 was found to be 300 nM on Prostaglandin E synthase, 6400 nM in assay [1] and 1100 nM in assay [2].

Take `O=C(O)CCc1ccc(N(Cc2ccc3ccccc3c2)S(=O)(=O)c2ccc(-c3ccccc3)cc2)cc1`: the results for the IC50 (against Prostaglandin E synthase; in assay [1]; in assay [2]) were 700 nM, 5500 nM and 1800 nM, respectively.

Consider `O=C(O)c1ccc(N(Cc2cccc(Oc3ccccc3)c2)S(=O)(=O)c2ccc(Oc3ccccc3)cc2)cc1`, for which the IC50 against Prostaglandin E synthase came out at 800 nM; in assay [1], 6000 nM; in assay [2], 1000 nM.

(Values after ChEMBL document CHEMBL4270576, “Discovery of a benzenesulfonamide-based dual inhibitor of microsomal prostaglandin E2 synthase-1 and 5-lipoxygenase that favorably modulates lipid mediator biosynthesis in inflammation” (Eur J Med Chem, 2018).)
